This is an account of results in PubChem BioAssay AID602209 (Southern Research Specialized Biocontainment Screening …, 2012).

This test deals with M17 leucyl aminopeptidase (Plasmodium falciparum 3D7). Put plainly: PfM17LAP leucine aminopeptidase inhibitors, dose response, counter-screen for PfM1AAP inhibitor project, biochemical, QFRET, set 2 (AID 602209). The settings on record: recombinant PfM17LAP, H-Leu-NHMec fluorogenic cleavage. The method in brief:
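Test system: Recombinant Plasmodium falciparum M17 leucine aminopeptidase enzyme | Amount: Recombinant PfM17LAP enzyme at 5 µg/mL final | Read-out: % inhibition and IC50 via 4-parameter fit | Compound: 100–0.2 µM, 2-fold dilutions | Repeats: Triplicate | Detection: Fluorescence of released NHMec leaving group | Timing: Reaction 90 min, room temperature | Buffer or medium: Tris-HCl pH 7.5 plus CoCl2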
On the technique in general: Counterscreens check selectivity or assay interference.

Calls of active or inactive are those of the source.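 How the source made its calls: active means inhibition of 30% or more at any tested concentration; inactive means the rest.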

Take `CC[C@H](C)[C@H](NC(=O)c1ccc(C(C)(C)C)cc1)C(=O)NCc1ccc(Cl)cc1`: under “at 100 µM (top of the series)”, the inhibition entry was “inactive”.

Turning to `O=C(NCc1ccccc1)C1CCN(S(=O)(=O)c2ccc(Br)s2)CC1`, the IC50 – broadly, the concentration needed to halve the response being measured – was 3.52 µM.

With `O=C(NCc1ccc(F)cc1)C1CCN(S(=O)(=O)c2ccc(Br)s2)CC1`, the 50% inhibitory concentration (IC50) is 8.81 µM.

On to `O=C(NCc1ccc(Cl)cc1)C1CCN(S(=O)(=O)c2ccc(Br)s2)CC1`, for which the IC50 was 38.9 µM.

In the case of `CC[C@H](C)[C@H](NC(=O)c1ccc(C(C)(C)C)cc1)C(=O)NCc1ccc2c(c1)OCO2`, the inhibition result (at 1.56 µM (top of the series)) was “inactive”.

As for `CC[C@H](C)[C@H](NS(=O)(=O)c1ccc(Br)s1)C(=O)NCc1ccc2c(c1)OCO2`, where the note is “at 100 µM (top of the series)”, the inhibition entry is “inactive”.

Regarding `CC[C@H](C)[C@H](NS(=O)(=O)c1ccc(Br)s1)C(=O)NCc1ccc(Cl)cc1`, the inhibition result (at 100 µM (top of the series)) was “inactive”.

Consider `O=C(NCc1ccc2c(c1)OCO2)C1CCN(S(=O)(=O)c2ccc(Br)s2)CC1`, for which the IC50 is 3.57 µM.
